This note sets out measurements from ChEMBL document CHEMBL4392836, “Second-generation aryl isonitrile compounds targeting multidrug-resistant Staphylococcus aureus” (Bioorg Med Chem, 2019).

Data set [1] deals with Staphylococcus aureus. Briefly: Antibacterial activity against methicillin-resistant Staphylococcus aureus NRS123 USA400 after 18 to 24 hrs by broth microdilution assay. The format is functional. In outline:
(§1)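 CLSI broth microdilution with modifications. Bacteria cultured in TSB and exposed to compounds or control antibiotics in triplicate. Plates incubated aerobically at 37 °C for 18–24 h. MIC is the lowest concentration preventing visible growth.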

Data set [2] relates to Pseudomonas aeruginosa. Briefly: Antibacterial activity against Pseudomonas aeruginosa ATCC 15442 after 18 to 24 hrs by broth microdilution assay. The format is functional. In outline: (§2)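 Broth microdilution MIC per CLSI guidelines with modifications. Bacteria grown in TSB and exposed to compounds or control antibiotics in triplicate. Plates incubated aerobically at 37 °C for 18–24 h. MIC taken as the lowest concentration with no visible growth.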

Data set [3] deals with Staphylococcus epidermidis. Briefly: Antibacterial activity against methicillin-resistant Staphylococcus epidermidis NRS101 after 18 to 24 hrs by broth microdilution assay. Format: functional. The essentials: as §1
Data set [4] concerns Enterobacter cloacae. Briefly: Antibacterial activity against Enterobacter cloacae BAA1134 after 18 to 24 hrs by broth microdilution assay. The format is functional. The essentials:
as §2

Data set [5] deals with Staphylococcus aureus. Briefly: Antibacterial activity against vancomycin-resistant Staphylococcus aureus VRS10 after 18 to 24 hrs by broth microdilution assay. Format: functional. The essentials:
as §1

In data set [6] the test system is Staphylococcus aureus. The data set is described as follows: Antibacterial activity against methicillin-resistant Staphylococcus aureus USA300 NRS384 after 18 to 24 hrs by broth microdilution assay. The format is functional. The essentials: as §1
Another data set deals with Enterococcus faecium. The data set is described as follows: Antibacterial activity against vancomycin-resistant Enterococcus faecium ATCC 700221 after 18 to 24 hrs by broth microdilution assay. Format: functional. The essentials: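 Broth microdilution per CLSI with modifications. Cultured in BHI and exposed to compounds in triplicate. Incubated aerobically at 37 °C for 18–24 h. MIC read as the lowest concentration with no visible growth.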

Another data set deals with Streptococcus pneumoniae. The data set is described as follows: Antibacterial activity against penicillin-resistant Streptococcus pneumoniae ATCC 700677 after 18 to 24 hrs by broth microdilution assay. Format: functional. In outline:
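CLSI broth microdilution with modifications. Bacteria exposed to compounds in triplicate and incubated at 37 °C with 5% CO₂ for 18–24 h. MIC is the lowest concentration preventing visible growth.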

The test system of data set [7] is Staphylococcus aureus. The data set is described as follows: Antibacterial activity against methicillin-resistant Staphylococcus aureus NRS119 after 18 to 24 hrs by broth microdilution assay. The format is functional. In outline: as §1
The test system of data set [8] is Klebsiella pneumoniae. The data set is described as follows: Antibacterial activity against Klebsiella pneumoniae ATCC BAA-1705 after 18 to 24 hrs by broth microdilution assay. Format: functional. In outline:
as §2

In data set [9] the test system is Staphylococcus aureus. Briefly: Antibacterial activity against vancomycin-resistant Staphylococcus aureus VRS11a after 18 to 24 hrs by broth microdilution assay. The format is functional. In outline:
as §1

Data set [10] deals with Staphylococcus aureus. Briefly: Antibacterial activity against methicillin-sensitive Staphylococcus aureus NRS107 after 18 to 24 hrs by broth microdilution assay. Format: functional. In outline:
as §1

Data set [11] concerns Staphylococcus aureus. The data set is described as follows: Antibacterial activity against methicillin-resistant Staphylococcus aureus NRS385 USA500 after 18 to 24 hrs by broth microdilution assay. Format: functional. The essentials:
as §1

The test system of data set [12] is Acinetobacter baumannii. Briefly: Antibacterial activity against Acinetobacter baumannii BAA1605 after 18 to 24 hrs by broth microdilution assay. The format is functional. The essentials:
as §2

For data set [13], the system named is Enterobacter cloacae. Briefly: Antibacterial activity against Enterobacter cloacae BAA1134 after 18 to 24 hrs in presence of colistin by broth microdilution assay. Format: functional. The essentials:
(§3)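 To permeabilize the outer membrane, CLSI broth microdilution in TSB (triplicate) was run with subinhibitory colistin: ¼ × MIC for A. baumannii, E. cloacae and E. coli strains, and P. aeruginosa; ½ × MIC for K. pneumoniae. Plates incubated aerobically at 37 °C for 18–24 h. MIC taken as the lowest concentration with no visible growth.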

Data set [14] can be described thus: Tmax in human at 625 mg, po. Format: ADME. The note with it: in vivo.
The subject of data set [15] is Acinetobacter baumannii. The data set is described as follows: Antibacterial activity against Acinetobacter baumannii BAA1605 after 18 to 24 hrs in presence of colistin by broth microdilution assay. Format: functional. In outline: as §3
Data set [16] is described as follows: Cmax in human at 625 mg, po. On the set-up: dose 625 mg, route oral. Format: ADME. The note with it: in vivo.
The nature of data set [17]: Clearance in human at 625 mg, iv. The format is ADME. The note with it: in vivo.
Data set [18] concerns Escherichia coli. The data set is described as follows: Antibacterial activity against Escherichia coli BW25113 after 18 to 24 hrs in presence of colistin by broth microdilution method. The format is functional. In outline: as §3
Data set [19] relates to Klebsiella pneumoniae. The data set is described as follows: Antibacterial activity against Klebsiella pneumoniae ATCC BAA-1705 after 18 to 24 hrs in presence of colistin by broth microdilution assay. Format: functional. In outline:
as §3

The test system of data set [20] is Pseudomonas aeruginosa. The data set is described as follows: Antibacterial activity against Pseudomonas aeruginosa ATCC 15442 after 18 to 24 hrs in presence of colistin by broth microdilution assay. The format is functional. The essentials:
as §3

The nature of another data set: clinical. The note with it: human, in vivo, iv, 625 mg.
The nature of data set [21]: Cmax in human at 625 mg, iv. The note with it: in vivo. Details: dose 625 mg, route intravenous. Format: ADME.
The nature of data set [22]: Tmax in human at 625 mg, iv. The format is ADME. The note with it: in vivo.
For data set [23], the system named is Escherichia coli. Briefly: Antibacterial activity against Escherichia coli BW25113 after 18 to 24 hrs in absence of colistin by broth microdilution method. The format is functional. The essentials:
as §2

The test system of data set [24] is Escherichia coli. The data set is described as follows: Antibacterial activity against AcrAB-TolC deficient Escherichia coli […] after 18 to 24 hrs in absence of colistin by broth microdilution method. Format: functional. The essentials:
as §2

Data set [25] has as its system Escherichia coli. Briefly: Antibacterial activity against AcrAB-TolC deficient Escherichia coli […] after 18 to 24 hrs in presence of colistin by broth microdilution method. The format is functional. In outline:
as §3

The subject of data set [26] is Staphylococcus aureus. The data set is described as follows: Antibacterial activity against methicillin-resistant Staphylococcus aureus USA300 infected in Balb/c mouse assessed as reduction in bacterial burden in wounded skin area at 2% administered topically twice daily for 5 consecutive days measured 12 hrs post last dose relative to control. The format is functional. Details: scale not given: the % may be the effect or the level left. In outline:
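Eight-week-old female Balb/c mice (n = 5 per group) received an intradermal injection of 40 μL of 1.32 × 10⁹ CFU/mL MRSA USA300. From abscess formation (~48 h), a 2% suspension in petroleum jelly was applied topically twice daily for 5 days, with a vehicle-only group. Mice were euthanized 12 h after the last dose. Wounds were homogenized in PBS, serially diluted and plated on mannitol salt agar (≥16 h, 37 °C). CFU reduction was calculated against vehicle.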

A further data set deals with Mus musculus. The data set is described as follows: Induction of inflammation in wounded skin area of Balb/c mouse infected with methicillin-resistant Staphylococcus aureus USA300 at 2% administered topically twice daily for 5 consecutive days measured 4 times daily during compound dosing. Format: organism-based. The note with it: in vivo, topical_or_ocular. In outline:
(§4)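 Female Balb/c mice with intradermal MRSA USA300 abscesses were treated topically twice daily for 5 days with a 2% suspension in petroleum jelly, alongside a vehicle group. Mice were checked at least four times daily during infection and treatment for adverse reactions. Wounds were examined for inflammation and toxicity.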

A short description of data set [27]: Toxicity in wounded skin area of Balb/c mouse infected with methicillin-resistant Staphylococcus aureus USA300 at 2% administered topically twice daily for 5 consecutive days measured 4 times daily during compound dosing. The note with it: in vivo, topical_or_ocular. In outline:
as §4

Converted amounts (≈) assume the structure as drawn.

Regarding `N#Cc1ccc(CCc2ccncc2)cc1`, in the data set with Staphylococcus aureus [1], the lowest concentration to inhibit growth (MIC) was 64 µM (≈ 13.3 µg/mL).

Turning to `CN[C@H](CC(C)C)C(=O)N[C@H]1C(=O)N[C@@H](CC(N)=O)C(=O)N[C@H]2C(=O)N[C@H]3C(=O)N[C@H](C(=O)N[C@H](C(=O)O)c4cc(O)cc(O)c4-c4cc3ccc4O)[C@H](O)c3ccc(c(Cl)c3)Oc3cc2cc(c3O[C@@H]2O[C@H](CO)[C@@H](O)[C@H](O)[C@H]2O[C@H]2C[C@](C)(N)[C@H](O)[C@H](C)O2)Oc2ccc(cc2Cl)[C@H]1O` [VANCOMYCIN], the MIC against Pseudomonas aeruginosa [2] was over 64 µM; in [3], 4 µM (≈ 5.8 µg/mL); in the data set with Enterobacter cloacae [4], over 64 µM; in the data set with Staphylococcus aureus [5], over 64 µM; against Staphylococcus aureus [6], 1 µM (≈ 1.45 µg/mL); in the data set on Enterococcus faecium, over 64 µM. The MIC is 1 µM (≈ 1.45 µg/mL) in the data set on Streptococcus pneumoniae; 1 µM (≈ 1.45 µg/mL) with Staphylococcus aureus [7]; over 64 µM with Klebsiella pneumoniae [8]; over 64 µM with Staphylococcus aureus [9]; 1 µM (≈ 1.45 µg/mL) in the data set on Staphylococcus aureus [1]; 1 µM (≈ 1.45 µg/mL) against Staphylococcus aureus [10]. Besides, the figures for the MIC in the data set on Staphylococcus aureus [11] and in the data set on Acinetobacter baumannii [12] were 1 µM (≈ 1.45 µg/mL) and 32 µM (≈ 46.4 µg/mL), respectively.

Take `CC(=O)NC[C@H]1CN(c2ccc(N3CCOCC3)c(F)c2)C(=O)O1` [LINEZOLID]: the MIC in the data set on Enterobacter cloacae [13] is 16 µM; in the data set on Acinetobacter baumannii [15], over 64 µM; against Pseudomonas aeruginosa [2], over 64 µM; in data set [3] it was 2 µM (≈ 0.675 µg/mL); in the data set with Escherichia coli [18] it was over 64 µM; in the data set with Klebsiella pneumoniae [19], over 64 µM. Besides, the MIC with Pseudomonas aeruginosa [20] was over 64 µM; with Enterobacter cloacae [4], over 64 µM; against Staphylococcus aureus [5], 2 µM (≈ 0.675 µg/mL); against Staphylococcus aureus [6], 2 µM (≈ 0.675 µg/mL); against Enterococcus faecium it was 0.5 µM (≈ 0.169 µg/mL); in the data set with Streptococcus pneumoniae it was 2 µM (≈ 0.675 µg/mL). The MIC was 32 µM (≈ 10.8 µg/mL) against Staphylococcus aureus [7]; over 64 µM against Klebsiella pneumoniae [8]; over 64 µM against Escherichia coli [23]; 2 µM (≈ 0.675 µg/mL) against Staphylococcus aureus [9]; 1 µM (≈ 0.337 µg/mL) in the data set on Staphylococcus aureus [1]; 2 µM (≈ 0.675 µg/mL) in the data set on Staphylococcus aureus [10]. Also, the MIC in the data set with Escherichia coli [24] is 16 µM (≈ 5.4 µg/mL); in the data set with Escherichia coli [25], 16 µM; in the data set on Staphylococcus aureus [11], 4 µM (≈ 1.35 µg/mL); against Acinetobacter baumannii [12], over 64 µM. For the same compound, the Tmax came to 1.33 h in [14] and 30 min in data set [22]. Further, the Cmax turned out to be 12700 ng/mL in [16] and 13400 ng/mL in [21]. In [17], this compound gave a clearance of 1.74 mL/min/kg. Moreover, in “clinical”, the half-life is 264 min.

For the compound `N#Cc1ccccc1/C=C/c1ccccc1`, the MIC against Staphylococcus aureus [6] and in the data set on Staphylococcus aureus [7] was 4 µM (≈ 0.821 µg/mL) in each case.

In turn, `N#Cc1ccc(CCc2cccc(C#N)c2)cc1` returned a minimal inhibitory concentration (MIC) against Staphylococcus aureus [1] of 32 µM (≈ 7.43 µg/mL).

Take `N#Cc1ccc(/C=C/c2ccc(F)cc2)cc1`: the MIC in the data set on Staphylococcus aureus [1] worked out at 64 µM (≈ 14.3 µg/mL).

In the data set with Staphylococcus aureus [1], `N#Cc1ccc(/C=C/c2ccnc3ccccc23)cc1` registered an MIC of over 64 µM.

In the data set on Staphylococcus aureus [1], `N#Cc1ccc(CCC2CCNc3ccccc32)cc1` (stereo not given) came in with an MIC of 32 µM (≈ 8.4 µg/mL).

The compound `N#Cc1ccc(CCc2ccccc2C#N)cc1` showed an MIC with Staphylococcus aureus [1] of over 64 µM.

In turn, `N#Cc1ccc(CCc2cccnc2)cc1` had an MIC in the data set with Staphylococcus aureus [1] of over 64 µM.

`N#Cc1ccc(CCc2ccccn2)cc1`: the MIC with Staphylococcus aureus [1] is over 64 µM.

On to `CC(=O)O[C@H]1C[C@@]2(C)[C@@H](C[C@@H](O)[C@H]3[C@@]4(C)CC[C@@H](O)[C@@H](C)[C@@H]4CC[C@@]32C)/C1=C(\CCC=C(C)C)C(=O)O` [FUSIDIC ACID], for which the Activity in the data set with Staphylococcus aureus [26] is 77.78%; with Mus musculus it was “Non-Toxic”; in data set [27], “Non-Toxic”.
